inhibition, Kd and Activity data for nine compounds are collected here from ChEMBL document CHEMBL5042551, “Dynamic Combinatorial Optimization of In Vitro and In Vivo Heparin Antidotes” (J Med Chem, 2022).

Assay [1] relates to Heparin. In words: Inhibition of heparin (unknown origin) assessed as reversal of heparin reduced FXa protease activity by measuring Z-D-LGR-N(Me)ANBA peptide substrate at 1 uM hydrolysis after 30 mins. Particulars: Homo sapiens. Summed up:
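Human antithrombin III (0.02 IU/mL) and factor Xa (0.085 μg/mL) combined with heparin (0.1 IU/mL) and ligand (1 μM), then chromogenic substrate added (485 μM) with 4-nitroaniline as internal standard, shaken at 25 °C. Aliquots acid-quenched and analysed by HPLC at 405 nm; percent hydrolysis taken from normalized cleaved-peptide area, with no-heparin as maximal activity and heparin-only as maximal inhibition.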

Assay [2] has as its target Heparin. In words: Binding affinity to heparin (unknown origin) assessed as apparent dissociation constant by SPR assay. Also on record: species or system Homo sapiens. Conditions: read-out: Kd(app). Summed up:
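Heparin-functionalized chip: biotin sensor chip loaded with streptavidin (50 μg/mL), then biotin-heparin (50 μg/mL). Ligands injected at 40 μL/min, 25 °C, in 25 mM Tris pH 7.5; surface regenerated with 10 mM HCl. Three independent runs at three ligand concentrations globally fitted to a 1:1 two-state (conformational change) model to give on/off rates and KDapp.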
A general note: In SPR one partner is held on a chip, and binding of the other changes the refractive index at the surface.

Assay [3] addresses Heparin. Kind of assay: Binding affinity to heparin (unknown origin) assessed as apparent dissociation constant by ITC assay. Set-up: species or system Homo sapiens. Conditions: read-out: Kd(app). A general note: Isothermal titration calorimetry measures the heat released or taken up as one component is titrated into another.
In assay [4] the test system is Heparin. In words: Reversal of heparin mediated anticoagulant activity in mouse blood after 15 mins. Conditions: dose 90-250 µM. Summed up: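 Freshly drawn, untreated mouse blood split into 300 μL aliquots, given heparin (130 μM, per disaccharide repeat unit) plus ligand at various concentrations; after 15 min, clotting judged by inverting the tubes and photographing.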

Assay [5] has as its system Heparin. In words: Reversal of heparin mediated anticoagulant activity in heparinized CD-1 mouse at 2.2 to 4.4 mg/kg, iv after 10 mins by tail transection assay. The class given is organism-based. Particulars: dose 2.2-4.4 mg/kg. Summed up: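 Eight-week-old male CD-1 mice anaesthetised with xylazine/ketamine, then given iv heparin (100 IU/kg) followed by ligand at 2.2 or 4.4 mg/kg; saline, heparin-only and ligand-only (4.4 mg/kg, n = 3) controls. Tails cut 5 mm from tip 5 min after injection and bled 10 min into 1 mL saline at 37 °C; blood volume from absorbance at 414 nm against a standard curve. ANOVA.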

A further assay concerns A549. In words: Cytotoxicity against human A549 cells assessed as reduction in cell viability at 25 to 50 uM incubated for 1 hr by MTT assay. Particulars: dose 25-50 µM. The class given is functional, cell-based. Summed up:
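A549 cells grown in DMEM with 10% FCS, 2 mM glutamine and antibiotics at 37 °C, 5% CO2; seeded at 7000 cells/well, exposed to compound in medium 24 h later for 1 h, then MTT (0.5 mg/mL) for 2 h, formazan dissolved in DMSO, absorbance read at 570 nm. Viability as percent of untreated cells; three independent experiments.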

Assay [6] has as its target Heparin. In words: Binding affinity to heparin (unknown origin) assessed as apparent dissociation constant by fluorescence emission titration method. Also on record: species or system Homo sapiens. Particulars: read-out: Kd(app). Summed up: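 Binder at 10 μM in 1 mM Bis-Tris pH 7.5, excited at 280 nm; heparin stock (18 IU/mL) added in small portions with emission spectrum recorded after each addition. Full spectra globally fitted by nonlinear regression to a binding model of 1:1, 1:2 and 2:1 ligand–heparin disaccharide complexes to estimate equilibrium constants and apparent KD.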

Active and inactive are the calls of the source. No cut-off for these calls is given here.

As to `Oc1ccccc1CNCCCNCCCCNCCCNCc1ccc2ccccc2c1O`, the inhibition result in the assay with Heparin [1] is “Active”. Moreover, the Kd at Heparin [2] turned out to be 1.86 µM.
The matching figures for `N=C(N)NCCC[C@H](N)C(=O)NCCCN1CCN(CCCNC(=O)[C@@H](N)CCCNC(=N)N)CC1` [CIRAPARANTAG]: “Active” and 1.53 µM.
As to `Oc1c(CNCCCNCCCCNCCCNCc2ccc3ccccc3c2O)ccc2ccccc12`, the inhibition result in the assay on Heparin [1] was “Active”.
In the case of `Oc1ccccc1CNCCCNCCCCNCCCNCc1cccc2ccccc12`, the results for the Kd at Heparin [3] and on Heparin [2] were 1.3 µM and 1.89 µM, respectively.
Consider `Oc1ccccc1CNCCCNCCCCNCCCNCc1ccc2c(c1)Cc1ccccc1-2`, for which, in the assay with Heparin [4], the Activity entry was “Dose-Dependent Effect”. Moreover, the inhibition entry in the assay with Heparin [1] was “Active”. Besides, in the assay with Heparin [5], the result was Active. Moreover, the result with A549 was inactive. The results for the Kd on Heparin [2] and on Heparin [6] were 0.567 µM and 0.5 µM, respectively.
Regarding `COc1ccccc1CNCCCNCCCCNCCCNCc1ccccc1OC`, the Kd at Heparin [2] was 33.7 µM.
For `Oc1ccccc1CNCCCNCCCCNCCCNCc1ccccc1O`, the Kd at Heparin [3] is 22.5 µM; at Heparin [2], 21.5 µM.
On to `Oc1ccccc1CNCCCNCCCCNCCCNCc1c(O)ccc2ccccc12`, for which the Kd at Heparin [2] worked out at 2.62 µM.
As to `Oc1ccc2ccccc2c1CNCCCNCCCCNCCCNCc1c(O)ccc2ccccc12`, the Activity result in the assay on Heparin [4] is “Dose-Dependent Effect”. Further, in the assay on Heparin [1], the inhibition entry is “Active”. For the same compound, the outcome in the assay with Heparin [5] was Active. Moreover, the result in the assay with A549 was inactive. Besides, the Kd at Heparin [2] was determined as 0.797 µM.
